From ChEMBL document CHEMBL4311983, “Development of chalcone-O-alkylamine derivatives as multifunctional agents against Alzheimer's disease” (Eur J Med Chem, 2019) come the findings set out here.

The structures appear in SMILES notation.

Series [1] can be described thus: Antioxidant activity assessed as AAPH scavenging activity by ORAC fluorescein assay. The format is functional. Summed up:
(§1)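 ORAC-FL in 75 mM phosphate buffer pH 7.40; fluorescein 150 nM final plus test antioxidant; Trolox standard at 1-8 μM final; values as Trolox equivalents.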

Series [2] has as its target T1, Amine oxidase [flavin-containing] B (Homo sapiens, UniProt P27338).
T1 sequence (P27338 whole entry): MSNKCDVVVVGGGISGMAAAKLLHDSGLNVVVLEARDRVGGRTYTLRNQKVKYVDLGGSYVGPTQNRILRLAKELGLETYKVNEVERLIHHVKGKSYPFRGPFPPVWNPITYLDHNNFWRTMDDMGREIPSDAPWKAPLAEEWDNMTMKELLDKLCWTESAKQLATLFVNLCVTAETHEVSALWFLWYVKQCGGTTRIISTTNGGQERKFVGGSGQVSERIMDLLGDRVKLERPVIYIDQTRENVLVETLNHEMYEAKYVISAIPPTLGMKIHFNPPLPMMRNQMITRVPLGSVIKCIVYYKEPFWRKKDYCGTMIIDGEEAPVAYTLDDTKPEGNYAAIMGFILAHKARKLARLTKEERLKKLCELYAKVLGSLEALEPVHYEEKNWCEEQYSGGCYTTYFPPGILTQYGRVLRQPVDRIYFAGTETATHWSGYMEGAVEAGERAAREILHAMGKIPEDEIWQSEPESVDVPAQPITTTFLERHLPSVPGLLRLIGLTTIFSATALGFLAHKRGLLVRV
As to the kind of experiment: Inhibition of MAO-B (unknown origin) relative to control.

Series [3] is described as follows: Inhibition of Cu2+-induced amyloid beta (1 to 42 residues) aggregation at 25 uM after 24 hrs by thioflavin T-based fluorescence assay relative to control. Summed up: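 Aβ1-42 (25 μM final) with Cu2+ (25 μM final) in 20 mM HEPES pH 6.6, 150 NaCl, ± compound 25 μM final, 37 °C for 24 h; 5 μM ThT in 50 mM glycine-NaOH pH 8.50 added; ex 446/em 490 nm; triplicate.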

Series [4] has as its target Amyloid-beta precursor protein (Homo sapiens) (UniProt P05067). As to the kind of experiment: Inhibition of HFIP-pretreated amyloid beta (1 to 42 residues) (unknown origin) self aggregation at 25 uM after 24 hrs by ThT-based fluorescence method relative to control. A digest of the protocol: (§2)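 HFIP-treated Aβ1-42, dried, redissolved in DMSO; 25 μM final peptide incubated with 25 μM compound in 50 mM phosphate buffer pH 7.40, 37 °C, 24 h; 5 μM ThT in 50 mM glycine-NaOH pH 8.0 added; fluorescence ex 446/em 490 nm.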

Series [5] in a line: Antioxidant activity assessed as trolox equivalent of AAPH-induced radical scavenging activity preincubated for 15 mins followed by AAPH addition measured every minute for 120 mins by ORAC fluorescein assay. The format is functional. A digest of the protocol:
as §1

The target in series [6] is T2, Amine oxidase [flavin-containing] A (Homo sapiens, UniProt P21397).
T2 sequence (P21397 whole entry): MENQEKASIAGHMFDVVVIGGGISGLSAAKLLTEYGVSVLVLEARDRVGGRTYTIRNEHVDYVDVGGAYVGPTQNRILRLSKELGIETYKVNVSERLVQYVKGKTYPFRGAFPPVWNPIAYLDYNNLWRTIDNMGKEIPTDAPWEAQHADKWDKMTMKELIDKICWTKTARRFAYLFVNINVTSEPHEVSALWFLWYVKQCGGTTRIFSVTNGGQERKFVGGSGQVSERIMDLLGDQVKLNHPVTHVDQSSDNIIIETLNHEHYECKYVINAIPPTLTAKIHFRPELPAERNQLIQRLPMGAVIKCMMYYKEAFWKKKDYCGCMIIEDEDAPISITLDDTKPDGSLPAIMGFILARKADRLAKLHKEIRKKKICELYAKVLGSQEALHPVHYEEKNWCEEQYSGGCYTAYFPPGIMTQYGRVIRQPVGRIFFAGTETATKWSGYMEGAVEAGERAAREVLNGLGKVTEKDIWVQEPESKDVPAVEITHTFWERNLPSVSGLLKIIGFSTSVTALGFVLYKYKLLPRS
Nature of the series: Inhibition of recombinant human MAO-A expressed in baculovirus infected BTI insect cells at 10 uM using kynuramine as substrate after 30 mins by fluorescence based assay relative to control. The following applies: 0.5 h.

Series [7] addresses T1, Amine oxidase [flavin-containing] B. Nature of the series: biochemical. The series is classed as cell-based.
Series [8] in a line: Selectivity index, ratio of IC50 for equine BuChE to IC50 for electric eel AChE. A digest of the protocol:
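Ratio of Ellman-assay IC50 values, BuChE over AChE. Enzymes were equine serum BuChE and electric eel AChE, each at 0.05 U/mL final in pH 8.0 phosphate buffer. Each IC50 is the mean of three independent experiments run in triplicate.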

For series [9], the target named is Cholinesterase (Equus caballus, UniProt P81908). As to the kind of experiment: Inhibition of equine butyrylcholinesterase using butyrylthiocholine iodide as substrate incubated for 15 mins by Ellman's method. Summed up: (§3)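 Modified Ellman assay in phosphate buffer pH 8.0, with enzyme at 0.05 U/mL final: eel AChE, equine serum BuChE or human serum BuChE. Test compound was added at several concentrations, and blanks lacked enzyme.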
On the technique in general: In Ellman's method for cholinesterases, released thiocholine reacts with DTNB.

For series [10], the target named is T3, Acetylcholinesterase (Electrophorus electricus, UniProt O42275). The series is classed as single protein.
Series [11] is described as follows: Disaggregation of Cu2+ induced preformed fibrils of amyloid beta (1 to 42) at 25 uM preincubated with Cu2+ for 24 hrs followed by compound addition and measured after 24 hrs by thioflavin-T based fluorescence assay relative to control. A digest of the protocol: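 Aβ1-42 and Cu2+ (each 25 μM final) in 20 mM HEPES pH 6.6, 150 mM NaCl, preincubated 24 h at 37 °C; compound (25 μM final) added, another 24 h at 37 °C under film; 5 μM ThT in glycine-NaOH added; ex 446/em 490 nm; triplicate.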

The target of series [12] is T1, Amine oxidase [flavin-containing] B. As to the kind of experiment: Inhibition of MAO-B (unknown origin).
In series [13] the target is Amyloid-beta precursor protein (Homo sapiens) (UniProt P05067). As to the kind of experiment: Inhibition of self-induced amyloid beta ( 1 to 42 residues) (unknown origin) aggregation relative to control. The following applies: concentration not given here. A digest of the protocol:
as §2

Series [14] has as its target T3, Acetylcholinesterase. As to the kind of experiment: Inhibition of Electric eel AChE. Summed up:
as §3

Series [15] has as its target T4, Cholinesterase (Homo sapiens, UniProt P06276). As to the kind of experiment: Inhibition of human BuChE using butyrylthiocholine iodide as substrate incubated for 15 mins by Ellman's method. Summed up:
as §3

In series [16] the target is Acetylcholinesterase (Homo sapiens, UniProt P22303). As to the kind of experiment: Inhibition of human AChE using acetylthiocholine iodide as substrate after 15 mins by Ellman's method.
Series [17] deals with T4, Cholinesterase. As to the kind of experiment: Inhibition of BuChE (unknown origin).

Usually inhibition stands for the drop in the measured response relative to a control, in per cent. The term IC50 denotes the concentration that gives 50% inhibition. A low value points to higher potency.

Sequence of Cholinesterase (Equus caballus, UniProt P81908) (P81908 whole entry): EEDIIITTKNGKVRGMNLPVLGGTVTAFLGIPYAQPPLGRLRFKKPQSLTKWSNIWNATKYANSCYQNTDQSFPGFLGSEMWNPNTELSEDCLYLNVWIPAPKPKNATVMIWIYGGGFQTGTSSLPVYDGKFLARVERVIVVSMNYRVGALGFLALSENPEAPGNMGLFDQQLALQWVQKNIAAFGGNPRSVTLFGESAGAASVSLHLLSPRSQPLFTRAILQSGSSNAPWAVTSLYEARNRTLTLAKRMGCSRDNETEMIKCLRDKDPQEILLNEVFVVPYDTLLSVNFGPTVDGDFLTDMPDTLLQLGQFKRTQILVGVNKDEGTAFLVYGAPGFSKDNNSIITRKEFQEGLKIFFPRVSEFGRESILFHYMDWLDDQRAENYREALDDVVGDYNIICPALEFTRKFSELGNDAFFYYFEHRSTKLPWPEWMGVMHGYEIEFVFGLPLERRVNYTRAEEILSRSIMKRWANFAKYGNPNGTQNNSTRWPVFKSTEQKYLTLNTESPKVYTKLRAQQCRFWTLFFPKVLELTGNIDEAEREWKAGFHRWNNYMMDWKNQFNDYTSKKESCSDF
T3 sequence (O42275 whole entry): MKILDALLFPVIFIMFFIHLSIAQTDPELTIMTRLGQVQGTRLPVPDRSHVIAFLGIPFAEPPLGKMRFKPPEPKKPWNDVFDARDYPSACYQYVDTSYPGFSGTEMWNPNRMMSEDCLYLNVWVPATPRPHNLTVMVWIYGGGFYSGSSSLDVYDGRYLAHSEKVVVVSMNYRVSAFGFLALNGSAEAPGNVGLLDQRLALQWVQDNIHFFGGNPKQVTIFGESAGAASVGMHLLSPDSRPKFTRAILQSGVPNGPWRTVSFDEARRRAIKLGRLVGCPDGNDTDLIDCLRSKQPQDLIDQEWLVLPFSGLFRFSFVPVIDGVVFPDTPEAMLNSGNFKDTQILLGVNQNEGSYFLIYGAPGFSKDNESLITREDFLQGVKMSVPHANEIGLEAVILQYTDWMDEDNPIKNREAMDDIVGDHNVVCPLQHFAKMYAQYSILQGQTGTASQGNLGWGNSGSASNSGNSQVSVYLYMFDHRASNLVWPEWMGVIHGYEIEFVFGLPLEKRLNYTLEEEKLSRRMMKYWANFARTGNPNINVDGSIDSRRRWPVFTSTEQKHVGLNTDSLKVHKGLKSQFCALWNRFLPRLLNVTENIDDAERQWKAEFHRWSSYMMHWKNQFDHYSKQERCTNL
T4 sequence (P06276 whole entry): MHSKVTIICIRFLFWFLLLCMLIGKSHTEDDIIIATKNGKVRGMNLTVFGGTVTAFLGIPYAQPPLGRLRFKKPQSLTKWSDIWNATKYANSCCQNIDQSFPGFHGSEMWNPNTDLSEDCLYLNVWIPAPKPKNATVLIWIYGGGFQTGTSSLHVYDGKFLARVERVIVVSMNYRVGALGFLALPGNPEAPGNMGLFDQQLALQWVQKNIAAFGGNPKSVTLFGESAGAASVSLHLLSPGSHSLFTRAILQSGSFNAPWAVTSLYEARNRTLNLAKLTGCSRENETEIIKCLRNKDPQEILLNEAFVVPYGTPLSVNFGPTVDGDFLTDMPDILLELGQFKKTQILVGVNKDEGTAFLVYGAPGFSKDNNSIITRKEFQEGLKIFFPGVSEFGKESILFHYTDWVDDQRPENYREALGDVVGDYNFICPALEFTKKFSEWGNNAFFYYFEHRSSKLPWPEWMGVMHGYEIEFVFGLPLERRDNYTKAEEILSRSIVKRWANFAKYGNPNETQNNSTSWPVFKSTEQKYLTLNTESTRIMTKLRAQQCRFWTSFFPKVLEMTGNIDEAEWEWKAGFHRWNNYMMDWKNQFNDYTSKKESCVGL
Sequence of Amyloid-beta precursor protein (Homo sapiens) (P05067 whole entry, the tested form may be a part): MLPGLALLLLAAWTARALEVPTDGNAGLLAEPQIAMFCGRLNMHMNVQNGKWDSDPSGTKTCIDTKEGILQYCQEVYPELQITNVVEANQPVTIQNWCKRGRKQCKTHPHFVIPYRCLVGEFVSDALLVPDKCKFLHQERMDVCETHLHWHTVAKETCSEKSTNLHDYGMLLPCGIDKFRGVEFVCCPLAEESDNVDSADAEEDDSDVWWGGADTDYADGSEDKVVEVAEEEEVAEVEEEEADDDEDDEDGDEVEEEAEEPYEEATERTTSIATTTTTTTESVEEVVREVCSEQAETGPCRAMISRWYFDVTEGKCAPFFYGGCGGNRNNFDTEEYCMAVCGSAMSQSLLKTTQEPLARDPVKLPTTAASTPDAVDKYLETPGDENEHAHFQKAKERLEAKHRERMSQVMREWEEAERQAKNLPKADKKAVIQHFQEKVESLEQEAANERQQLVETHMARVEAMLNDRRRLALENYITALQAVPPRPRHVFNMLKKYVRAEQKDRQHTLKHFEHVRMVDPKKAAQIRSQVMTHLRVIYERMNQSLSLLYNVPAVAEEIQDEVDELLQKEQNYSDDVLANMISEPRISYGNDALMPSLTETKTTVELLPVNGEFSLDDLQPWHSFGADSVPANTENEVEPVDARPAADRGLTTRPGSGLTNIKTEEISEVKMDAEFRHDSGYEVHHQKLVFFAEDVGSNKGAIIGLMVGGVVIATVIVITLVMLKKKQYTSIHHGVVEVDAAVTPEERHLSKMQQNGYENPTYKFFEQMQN
Sequence of Acetylcholinesterase (Homo sapiens, UniProt P22303) (P22303 whole entry): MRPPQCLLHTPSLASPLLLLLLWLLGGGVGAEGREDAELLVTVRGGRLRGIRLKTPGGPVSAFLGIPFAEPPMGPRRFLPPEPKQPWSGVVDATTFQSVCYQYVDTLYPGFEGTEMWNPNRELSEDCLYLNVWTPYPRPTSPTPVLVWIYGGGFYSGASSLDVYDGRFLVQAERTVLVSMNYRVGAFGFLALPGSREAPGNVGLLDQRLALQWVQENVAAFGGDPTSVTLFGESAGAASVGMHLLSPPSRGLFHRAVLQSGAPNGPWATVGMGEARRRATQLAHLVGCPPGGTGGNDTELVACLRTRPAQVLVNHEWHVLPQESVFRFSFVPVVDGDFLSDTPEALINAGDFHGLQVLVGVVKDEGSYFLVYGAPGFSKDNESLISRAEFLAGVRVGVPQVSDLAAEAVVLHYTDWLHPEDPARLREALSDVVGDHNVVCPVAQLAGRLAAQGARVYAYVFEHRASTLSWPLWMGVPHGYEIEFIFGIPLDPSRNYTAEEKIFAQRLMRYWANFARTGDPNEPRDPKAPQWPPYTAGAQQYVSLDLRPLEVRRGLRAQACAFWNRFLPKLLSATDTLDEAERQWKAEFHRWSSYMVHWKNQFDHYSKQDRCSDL

For `CCN(CC)c1ccc(/C=C/C(=O)c2cc(-c3ccc(C(C)C(=O)OC)cc3F)ccc2O)cc1` (stereo not drawn), the Activity in series [1] is 3.3 Trolox eq. Also, the “inhibition (INH)” value in series [2] turned out to be 75.5%.
As to `CCN(CC)CCCCCCOc1ccc(/C=C/C(=O)c2ccc(OCCCCCCN(CC)CC)cc2O)cc1`, the inhibition in [3] amounted to 84.2%; in series [4] it was 63.7%. Also, the Activity in series [5] amounted to 1.1 Trolox eq. In series [6], the inhibition at 10 µM came to 8.7%. In addition, the IC50 was 1.6 µM in series [7], 4.2 µM against Cholinesterase [9] and 3.7 µM on Acetylcholinesterase [10]. Besides, in series [8], the Ratio IC50 stood at 1.1.
As for `O=C(/C=C/c1ccc(OCCCCCCN2CCCC2)cc1)c1ccccc1O`, in [6], the inhibition at 10 µM is 15.6%. Moreover, the IC50 in series [7] is 18.5 µM; against Cholinesterase [9] it was 50.2 µM; at Acetylcholinesterase [10], 8.9 µM. In addition, the Ratio IC50 in [8] stood at 5.6.
In series [11], `COc1cc(/C=C/C(=O)CC(=O)/C=C/c2ccc(O)c(OC)c2)ccc1O` had an Activity of 56.5%. Also, the inhibition in series [3] is 76.5%.
For `CCN(CC)Cc1ccc(/C=C/C(=O)c2ccc(OC)c(OC)c2)cc1O`, the IC50 in [12] was determined as 1.21 µM; against Acetylcholinesterase [14], 0.44 µM. The compound also gave an inhibition in series [13] of 55%.
`O=C(/C=C/c1ccccc1)c1ccc(OCCCCCCN2CCCC2)cc1O`: the IC50 against Cholinesterase [15] was determined as 15.8 µM; on Acetylcholinesterase [16] it was 3.2 µM; in [7] it was 12.7 µM; on Cholinesterase [9], 12.3 µM; on Acetylcholinesterase [10], 4.2 µM. In addition, in series [6], the inhibition at 10 µM came to 9.5%. The Ratio IC50 in series [8] came out at 2.9.
Consider `CCN(C)C(=O)Oc1cccc(/C=C/C(=O)c2ccccc2O)c1`, for which the IC50 against Cholinesterase [17] stood at 3.1 µM.
